{
  "source": "ChEMBL document CHEMBL2203081",
  "about": "(Bioorg Med Chem Lett, 2012)",
  "key": {"Brain": {"tested_on": "Brain", "assay": "AUClast in Swiss albino mouse brain at 10 mg/kg, po", "type": "ADME, organism-based", "set-up": "time 0 - last, dose 10 mg/kg, route oral", "conditions": "in vivo", "method_in_brief": "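Male Swiss Albino mice, single dose given intravenously (1 mg/kg) or orally (10 mg/kg). Drug measured in plasma and brain, with AUClast taken for each. The brain/plasma ratio is based on AUClast, and oral bioavailability is derived from the IV and PO plasma data.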"}, "[1]": {"biological_target": "T1, Serine/threonine-protein kinase D1 (Homo sapiens) (UniProt Q15139)", "T1 sequence (whole entry)": "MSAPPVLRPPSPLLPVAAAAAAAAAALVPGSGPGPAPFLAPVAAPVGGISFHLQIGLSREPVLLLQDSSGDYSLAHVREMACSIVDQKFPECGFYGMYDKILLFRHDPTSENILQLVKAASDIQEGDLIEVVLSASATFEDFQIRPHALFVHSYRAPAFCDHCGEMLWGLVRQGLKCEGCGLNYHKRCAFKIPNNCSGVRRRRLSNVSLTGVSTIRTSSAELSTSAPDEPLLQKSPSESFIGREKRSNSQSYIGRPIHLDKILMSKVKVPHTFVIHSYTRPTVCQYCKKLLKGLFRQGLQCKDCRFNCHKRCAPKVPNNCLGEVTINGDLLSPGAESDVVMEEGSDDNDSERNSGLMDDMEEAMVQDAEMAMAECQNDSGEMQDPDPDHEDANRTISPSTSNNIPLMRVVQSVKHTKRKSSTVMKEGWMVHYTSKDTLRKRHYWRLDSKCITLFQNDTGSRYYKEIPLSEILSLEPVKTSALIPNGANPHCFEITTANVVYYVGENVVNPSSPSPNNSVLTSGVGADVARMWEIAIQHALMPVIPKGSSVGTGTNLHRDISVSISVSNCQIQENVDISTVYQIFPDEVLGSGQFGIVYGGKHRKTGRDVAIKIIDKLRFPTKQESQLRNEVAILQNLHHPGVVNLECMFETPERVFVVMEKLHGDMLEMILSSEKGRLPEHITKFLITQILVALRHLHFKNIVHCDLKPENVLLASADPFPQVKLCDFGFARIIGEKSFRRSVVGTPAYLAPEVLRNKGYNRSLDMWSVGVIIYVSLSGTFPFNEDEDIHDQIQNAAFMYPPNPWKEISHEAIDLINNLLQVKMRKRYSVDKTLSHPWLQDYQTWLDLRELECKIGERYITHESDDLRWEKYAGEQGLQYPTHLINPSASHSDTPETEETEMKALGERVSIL", "assay": "Inhibition of PRKD1 assessed as residual activity at 10 uM relative to control"}, "[2]": {"biological_target": "Serine/threonine-protein kinase 17B (Homo sapiens) (UniProt O94768)", "sequence (O94768 whole entry)": "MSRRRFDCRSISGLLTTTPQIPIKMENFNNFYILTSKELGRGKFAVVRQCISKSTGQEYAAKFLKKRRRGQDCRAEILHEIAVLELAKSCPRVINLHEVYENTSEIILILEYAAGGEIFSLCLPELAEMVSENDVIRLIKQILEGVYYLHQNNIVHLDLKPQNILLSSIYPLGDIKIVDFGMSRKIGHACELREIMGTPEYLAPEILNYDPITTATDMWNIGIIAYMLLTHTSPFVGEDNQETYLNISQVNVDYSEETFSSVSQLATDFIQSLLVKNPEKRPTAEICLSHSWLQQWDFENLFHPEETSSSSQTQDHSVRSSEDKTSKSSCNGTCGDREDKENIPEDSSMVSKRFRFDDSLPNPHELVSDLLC", "assay": "Inhibition of DRAK2 assessed as residual activity at 10 uM relative to control", "method_in_brief": "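Radioactivity-based enzymatic assay of kinase activity, run as part of a 131-kinase profiling panel at the National Centre for Protein Kinase Profiling, Dundee.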"}, "[3]": {"biological_target": "Insulin receptor (Homo sapiens) (UniProt P06213)", "sequence (P06213 28-758 limits assumed)": "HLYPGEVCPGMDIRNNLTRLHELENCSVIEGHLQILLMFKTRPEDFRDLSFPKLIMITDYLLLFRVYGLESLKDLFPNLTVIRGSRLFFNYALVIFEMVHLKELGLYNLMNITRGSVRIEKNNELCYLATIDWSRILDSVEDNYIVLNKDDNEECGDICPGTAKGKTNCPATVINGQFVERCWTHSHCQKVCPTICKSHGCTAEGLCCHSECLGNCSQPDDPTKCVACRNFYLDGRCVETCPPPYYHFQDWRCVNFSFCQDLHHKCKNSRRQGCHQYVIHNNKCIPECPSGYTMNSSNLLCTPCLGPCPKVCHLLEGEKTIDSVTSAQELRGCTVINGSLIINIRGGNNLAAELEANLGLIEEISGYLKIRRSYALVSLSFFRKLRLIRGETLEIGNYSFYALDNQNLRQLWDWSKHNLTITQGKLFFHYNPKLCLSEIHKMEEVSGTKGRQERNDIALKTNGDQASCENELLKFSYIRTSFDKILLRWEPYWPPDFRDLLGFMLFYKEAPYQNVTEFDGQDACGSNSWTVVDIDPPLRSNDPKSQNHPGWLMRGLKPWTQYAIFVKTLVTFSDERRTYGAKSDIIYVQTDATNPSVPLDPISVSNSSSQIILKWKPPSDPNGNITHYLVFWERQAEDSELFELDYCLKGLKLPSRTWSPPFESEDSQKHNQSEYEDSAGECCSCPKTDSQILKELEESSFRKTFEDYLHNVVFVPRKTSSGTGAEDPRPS", "sequence (P06213 763-1382 limits assumed)": "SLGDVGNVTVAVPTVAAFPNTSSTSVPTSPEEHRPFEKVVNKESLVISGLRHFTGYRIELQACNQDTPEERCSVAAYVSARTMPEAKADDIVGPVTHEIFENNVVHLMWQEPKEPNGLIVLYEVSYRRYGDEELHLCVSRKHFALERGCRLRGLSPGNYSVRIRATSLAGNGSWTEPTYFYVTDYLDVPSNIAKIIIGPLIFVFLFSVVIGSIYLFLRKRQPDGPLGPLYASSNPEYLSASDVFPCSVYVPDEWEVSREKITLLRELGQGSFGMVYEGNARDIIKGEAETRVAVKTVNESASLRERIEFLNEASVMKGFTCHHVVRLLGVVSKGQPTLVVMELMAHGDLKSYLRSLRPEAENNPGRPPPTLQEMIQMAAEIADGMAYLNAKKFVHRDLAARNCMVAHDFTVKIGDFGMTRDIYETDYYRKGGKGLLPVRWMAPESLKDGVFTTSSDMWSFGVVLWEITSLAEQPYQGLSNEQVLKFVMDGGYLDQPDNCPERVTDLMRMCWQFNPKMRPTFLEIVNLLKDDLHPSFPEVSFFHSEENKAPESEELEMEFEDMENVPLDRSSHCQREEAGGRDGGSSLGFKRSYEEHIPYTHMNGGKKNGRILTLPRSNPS", "assay": "Inhibition of INSR assessed as residual activity at 10 uM relative to control"}, "[4]": {"biological_target": "T2, Ephrin type-B receptor 2 (Homo sapiens) (UniProt P29323)", "T2 sequence (whole entry)": "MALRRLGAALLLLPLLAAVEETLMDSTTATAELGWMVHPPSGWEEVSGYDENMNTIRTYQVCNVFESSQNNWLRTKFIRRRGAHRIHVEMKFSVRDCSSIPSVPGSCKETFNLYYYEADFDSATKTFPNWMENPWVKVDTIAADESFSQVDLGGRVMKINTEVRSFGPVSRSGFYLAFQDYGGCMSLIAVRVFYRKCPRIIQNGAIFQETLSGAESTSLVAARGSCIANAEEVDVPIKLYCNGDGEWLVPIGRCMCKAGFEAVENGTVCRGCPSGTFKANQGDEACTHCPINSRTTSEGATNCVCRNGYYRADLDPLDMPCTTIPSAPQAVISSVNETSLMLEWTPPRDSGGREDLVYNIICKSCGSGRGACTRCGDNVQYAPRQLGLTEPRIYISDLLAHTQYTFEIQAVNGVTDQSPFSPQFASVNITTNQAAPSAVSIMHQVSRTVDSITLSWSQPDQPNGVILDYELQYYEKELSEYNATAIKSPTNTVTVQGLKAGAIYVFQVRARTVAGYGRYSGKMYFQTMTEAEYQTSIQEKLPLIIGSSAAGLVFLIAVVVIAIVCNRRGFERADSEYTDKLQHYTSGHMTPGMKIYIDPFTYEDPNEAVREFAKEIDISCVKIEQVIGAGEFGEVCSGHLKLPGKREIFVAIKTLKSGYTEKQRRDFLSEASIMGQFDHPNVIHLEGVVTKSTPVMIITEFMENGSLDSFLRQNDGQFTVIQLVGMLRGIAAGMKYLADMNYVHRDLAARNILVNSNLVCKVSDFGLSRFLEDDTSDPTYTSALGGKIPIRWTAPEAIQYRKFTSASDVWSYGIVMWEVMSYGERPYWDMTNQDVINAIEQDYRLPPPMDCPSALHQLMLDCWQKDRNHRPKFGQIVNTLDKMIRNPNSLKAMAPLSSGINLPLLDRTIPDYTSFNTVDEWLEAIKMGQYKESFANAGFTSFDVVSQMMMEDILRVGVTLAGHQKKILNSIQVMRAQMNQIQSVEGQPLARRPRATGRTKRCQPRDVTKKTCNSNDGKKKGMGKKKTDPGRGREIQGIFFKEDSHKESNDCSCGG", "assay": "Inhibition of EPH-B2 assessed as residual activity at 10 uM", "method_in_brief": "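Standard radioactivity-based enzymatic kinase assays on a 131-kinase panel run by the Dundee profiling service; residual kinase activity recorded.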"}, "[5]": {"biological_target": "Tyrosine-protein kinase Tec (Homo sapiens) (UniProt P42680)", "assay": "Inhibition of TEC assessed as residual activity at 10 uM relative to control"}, "[6]": {"biological_target": "Cyclin-dependent kinase 17 (Homo sapiens) (UniProt Q00537)", "sequence (Q00537 whole entry, looked up)": "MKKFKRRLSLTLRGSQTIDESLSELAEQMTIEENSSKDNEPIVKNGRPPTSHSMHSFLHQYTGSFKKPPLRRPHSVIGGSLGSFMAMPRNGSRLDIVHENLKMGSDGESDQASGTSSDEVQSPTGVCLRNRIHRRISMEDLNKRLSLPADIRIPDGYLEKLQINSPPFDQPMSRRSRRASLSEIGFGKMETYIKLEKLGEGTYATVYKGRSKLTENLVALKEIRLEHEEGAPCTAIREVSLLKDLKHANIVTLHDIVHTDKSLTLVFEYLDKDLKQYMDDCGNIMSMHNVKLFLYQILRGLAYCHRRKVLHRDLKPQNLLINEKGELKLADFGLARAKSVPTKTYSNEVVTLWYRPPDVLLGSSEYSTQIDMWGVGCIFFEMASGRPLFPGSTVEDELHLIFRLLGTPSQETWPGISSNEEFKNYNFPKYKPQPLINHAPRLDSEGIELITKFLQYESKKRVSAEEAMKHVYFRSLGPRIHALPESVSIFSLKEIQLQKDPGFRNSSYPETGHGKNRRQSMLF", "assay": "Inhibition of PCTK2 assessed as residual activity at 10 uM relative to control"}, "[7]": {"biological_target": "Inhibitor of nuclear factor kappa-B kinase subunit epsilon (Homo sapiens) (UniProt Q14164)", "sequence (Q14164 whole entry)": "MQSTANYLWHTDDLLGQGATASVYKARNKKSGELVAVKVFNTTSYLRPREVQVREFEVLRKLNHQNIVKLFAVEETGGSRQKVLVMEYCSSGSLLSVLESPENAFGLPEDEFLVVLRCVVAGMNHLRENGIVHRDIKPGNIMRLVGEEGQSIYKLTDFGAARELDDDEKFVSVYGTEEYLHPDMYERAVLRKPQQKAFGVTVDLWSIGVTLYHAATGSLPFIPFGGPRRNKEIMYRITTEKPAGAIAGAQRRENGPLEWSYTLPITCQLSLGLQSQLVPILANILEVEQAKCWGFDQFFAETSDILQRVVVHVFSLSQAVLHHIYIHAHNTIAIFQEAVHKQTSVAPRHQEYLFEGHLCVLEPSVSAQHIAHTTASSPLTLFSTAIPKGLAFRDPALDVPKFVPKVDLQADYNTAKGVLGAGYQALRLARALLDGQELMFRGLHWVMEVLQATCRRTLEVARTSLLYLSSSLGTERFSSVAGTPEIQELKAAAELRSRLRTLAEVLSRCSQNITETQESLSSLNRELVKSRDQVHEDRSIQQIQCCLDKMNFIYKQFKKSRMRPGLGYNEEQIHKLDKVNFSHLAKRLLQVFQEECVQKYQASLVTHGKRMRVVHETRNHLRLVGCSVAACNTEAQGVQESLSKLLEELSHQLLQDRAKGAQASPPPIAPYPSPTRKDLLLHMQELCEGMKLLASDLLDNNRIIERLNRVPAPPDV", "assay": "Inhibition of IKKe assessed as residual activity at 10 uM"}, "[8]": {"biological_target": "Serine/threonine-protein kinase OSR1 (Homo sapiens) (UniProt O95747)", "sequence (O95747 2-527 limits assumed)": "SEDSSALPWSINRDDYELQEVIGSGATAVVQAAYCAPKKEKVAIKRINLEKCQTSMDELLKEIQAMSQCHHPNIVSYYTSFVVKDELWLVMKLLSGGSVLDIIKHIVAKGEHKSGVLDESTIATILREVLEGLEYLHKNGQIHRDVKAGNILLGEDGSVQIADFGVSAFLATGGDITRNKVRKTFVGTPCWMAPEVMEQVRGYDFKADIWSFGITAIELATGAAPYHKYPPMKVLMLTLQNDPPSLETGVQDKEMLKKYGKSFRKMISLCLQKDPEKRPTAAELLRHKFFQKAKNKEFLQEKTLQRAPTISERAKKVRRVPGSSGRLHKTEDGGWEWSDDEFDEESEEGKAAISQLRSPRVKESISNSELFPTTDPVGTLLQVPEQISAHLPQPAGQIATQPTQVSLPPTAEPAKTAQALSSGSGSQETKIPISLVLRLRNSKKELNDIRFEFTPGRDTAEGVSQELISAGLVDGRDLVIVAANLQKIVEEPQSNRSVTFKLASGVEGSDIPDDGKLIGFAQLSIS", "assay": "Inhibition of OSR1 assessed as residual activity at 10 uM relative to control"}, "[9]": {"biological_target": "Casein kinase I isoform gamma-2 (Homo sapiens) (UniProt P78368)", "sequence (P78368 whole entry, looked up, canonical isoform)": "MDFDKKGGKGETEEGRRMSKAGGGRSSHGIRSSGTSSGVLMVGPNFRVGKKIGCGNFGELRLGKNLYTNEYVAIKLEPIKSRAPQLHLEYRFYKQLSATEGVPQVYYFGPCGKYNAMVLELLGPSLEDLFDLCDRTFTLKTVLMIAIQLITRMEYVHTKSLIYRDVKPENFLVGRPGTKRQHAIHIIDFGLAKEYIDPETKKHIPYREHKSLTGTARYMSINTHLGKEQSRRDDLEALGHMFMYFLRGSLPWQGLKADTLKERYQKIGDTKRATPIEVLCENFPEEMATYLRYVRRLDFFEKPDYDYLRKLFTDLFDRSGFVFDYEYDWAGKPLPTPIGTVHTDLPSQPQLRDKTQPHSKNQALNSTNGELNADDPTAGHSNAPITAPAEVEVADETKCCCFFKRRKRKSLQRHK", "assay": "Inhibition of CSNK1G2 assessed as residual activity at 10 uM relative to control", "method_in_brief": "(§1)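 Competition kinase-binding assay (KINOMEscan) across a non-redundant panel of 329 kinases beyond the radiometric panel; residual binding expressed relative to control.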"}, "[10]": {"biological_target": "Tyrosine-protein kinase CSK (Homo sapiens) (UniProt P41240)", "sequence (P41240 2-450 limits assumed)": "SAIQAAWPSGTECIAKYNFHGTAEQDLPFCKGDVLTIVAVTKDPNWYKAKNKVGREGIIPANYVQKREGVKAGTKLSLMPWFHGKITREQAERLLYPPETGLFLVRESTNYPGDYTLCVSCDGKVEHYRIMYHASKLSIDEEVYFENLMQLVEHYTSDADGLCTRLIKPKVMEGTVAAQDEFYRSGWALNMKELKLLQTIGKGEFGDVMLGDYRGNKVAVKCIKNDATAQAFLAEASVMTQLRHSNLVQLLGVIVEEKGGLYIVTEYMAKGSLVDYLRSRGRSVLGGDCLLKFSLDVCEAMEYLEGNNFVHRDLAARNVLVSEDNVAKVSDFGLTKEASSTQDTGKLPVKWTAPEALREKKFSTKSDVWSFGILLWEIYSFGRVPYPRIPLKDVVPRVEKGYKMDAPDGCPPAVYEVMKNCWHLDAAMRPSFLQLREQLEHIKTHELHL", "assay": "Inhibition of CSK assessed as residual activity at 1 uM", "method_in_brief": "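Radioactivity-based enzymatic assay against a panel of 131 kinases (Dundee profiling). Activity remaining was measured with compound present at the stated concentration.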"}, "[11]": {"biological_target": "MAP kinase-activated protein kinase 5 (Homo sapiens) (UniProt Q8IW41)", "sequence (Q8IW41 whole entry)": "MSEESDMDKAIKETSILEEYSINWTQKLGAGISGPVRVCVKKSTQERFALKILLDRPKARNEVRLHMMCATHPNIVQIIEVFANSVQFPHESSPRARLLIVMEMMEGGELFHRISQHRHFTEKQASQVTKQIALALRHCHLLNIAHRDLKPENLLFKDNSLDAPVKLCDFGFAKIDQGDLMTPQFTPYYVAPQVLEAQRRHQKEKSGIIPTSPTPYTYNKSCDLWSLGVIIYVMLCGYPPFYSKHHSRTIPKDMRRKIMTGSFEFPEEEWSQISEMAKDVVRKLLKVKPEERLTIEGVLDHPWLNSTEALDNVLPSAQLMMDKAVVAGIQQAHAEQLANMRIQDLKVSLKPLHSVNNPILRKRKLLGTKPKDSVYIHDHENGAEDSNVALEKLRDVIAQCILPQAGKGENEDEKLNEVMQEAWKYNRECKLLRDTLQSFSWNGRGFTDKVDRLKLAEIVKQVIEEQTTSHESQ", "assay": "Inhibition of PRAK assessed as residual activity at 1 uM"}, "[12]": {"biological_target": "T2, Ephrin type-B receptor 2 (Homo sapiens)", "assay": "Inhibition of EPHB2 assessed as residual activity at 10 uM relative to control", "method_in_brief": "as §1"}},
  "data": [
    {"smiles": "O=C(Nc1cccnc1)c1cc(-c2ccnc(F)c2)ccc1OCc1ccccc1", "values": [
      {"measurement": "AUClast", "setting": "Brain", "value": 1539.4, "unit": "ng·h/mL"},
      {"measurement": "Activity", "setting": "[1]", "value": 41, "unit": "%"},
      {"measurement": "Activity", "setting": "[2]", "value": 72, "unit": "%"},
      {"measurement": "Activity", "setting": "[3]", "value": 44, "unit": "%"},
      {"measurement": "Activity", "setting": "[4]", "value": 115, "unit": "%"},
      {"measurement": "Activity", "setting": "[5]", "value": 53, "unit": "%"},
      {"measurement": "Activity", "setting": "[6]", "value": 75, "unit": "%"},
      {"measurement": "Activity", "setting": "[7]", "value": 102, "unit": "%"},
      {"measurement": "Activity", "setting": "[8]", "value": 63, "unit": "%"},
      {"measurement": "Activity", "setting": "[9]", "value": 27, "unit": "%"},
      {"measurement": "Activity", "setting": "[10]", "value": 104, "unit": "%"},
      {"measurement": "Activity", "setting": "[11]", "value": 109, "unit": "%"},
      {"measurement": "Activity", "setting": "[12]", "value": 71, "unit": "%"}
    ]}
  ]
}
